Assay results as given in ChEMBL document CHEMBL1121454, “Alkylating nucleosides. 4. Synthesis and cytostatic activity of chloro- and iodomethylpyrazole nucleosides” (1980).
Values after ≈ are worked out from the molar mass of the structure shown. Each block holds one compound with its values, some of them ahead of it.

How the values were obtained:
Assay type in all cases: functional
HeLa = assay: Cytostatic activity against HeLa cells; details: Homo sapiens, read-out: ED50 (the source's name)
Summary of the method: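 HeLa cells at 10⁵ cells/mL in minimal Eagle's medium with 10% fetal calf serum, left 2–3 h at 37 °C in Leighton tubes to attach. Compound added as suspension in sterile saline with 0.05% Tween 80, 10% of final volume. Incubated 72 h at 37 °C. Growth from cell protein by Oyama–Eagle colorimetry; ED50 in μg/mL. 6-Mercaptopurine positive control.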

Mus musculus [1] = assay: Percent increase in median survival time of treated mice compared with controls at 12.5 mg/kg
Summary of the method: (§1)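 Ehrlich carcinoma ascites in female ICR Swiss mice (19–22 g), about 5 × 10⁵ cells ip, per NCI protocols 1100/1200. From 24 h after implant, nine daily ip doses in saline with 0.05% Tween 80 (0.4 mL). Groups of 7 treated and 30 controls; 5-fluorouracil 20 (mg/kg)/injection as positive control. T/C × 100 taken from median survival time against controls; evaluation on day 30.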

Mus musculus [2] = assay: Percent increase in median survival time of treated mice compared with controls at 25 mg/kg; summary of the method: as §1
Mus musculus [3] = assay: Number of survivors on day 5 to that of number(7) of mice at 50 mg/kg ip in mice bearing ECA tumor was determined; details: route intraperitoneal
Summary of the method: (§2)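 Female ICR Swiss mice (19–22 g) given about 5 × 10⁵ Ehrlich ascites carcinoma cells ip from a 7-day donor tumour. Starting 24 h later, nine ip doses at 24-h intervals, suspended in 0.9% NaCl with 0.05% Tween 80, 0.4 mL per injection. Groups of 7 treated and 30 controls. Read-out is survivors on day 5 over mice started.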

Mus musculus [4] = assay: Percent increase in median survival time of treated mice compared with controls at 50 mg/kg; summary of the method: as §1
Mus musculus [5] = assay: Difference in weight on day 5 in mice bearing ECA tumor at 12.5 mg/kg
Summary of the method: (§3)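 Female ICR Swiss mice, 19–22 g, given about 5 × 10⁵ Ehrlich ascites cells ip from a 7-day donor. Starting 24 h later, nine daily ip doses suspended in 0.9% NaCl with 0.05% Tween 80, 0.4 mL. Groups of 7 treated, 30 controls, per NCI protocols 1100/1200. Value is weight difference (g) between test and control animals.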

Mus musculus [6] = assay: Number of survivors on day 5 to that of number(7) of mice at 25 mg/kg ip in mice bearing ECA tumor was determined; details: route intraperitoneal; summary of the method: as §2
Mus musculus [7] = assay: Number of cures on day 30 in mice bearing ECA tumor at 12.5 mg/kg
Summary of the method: (§4)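 Ehrlich ascites carcinoma, about 5 × 10⁵ cells ip from a 7-day donor, in female ICR Swiss mice of 19–22 g. Nine ip doses at 24-h intervals from 24 h post-implant, in saline with 0.05% Tween 80, 0.4 mL. Groups of 7 treated, 30 controls; NCI protocols 1100/1200. Cures are survivors on day 30. 5-Fluorouracil 20 mg/kg/injection reference.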

Mus musculus [8] = assay: Number of cures on day 30 in mice bearing ECA tumor at 25 mg/kg; summary of the method: as §4
Mus musculus [9] = assay: Number of survivors on day 5 to that of number(7) of mice at 12.5 mg/kg ip in mice bearing ECA tumor was determined; details: route intraperitoneal; summary of the method: as §2
Mus musculus [10] = assay: Difference in weight on day 5 in mice bearing ECA tumor at 50 mg/kg; summary of the method: as §3
Mus musculus [11] = assay: Number of cures on day 30 in mice bearing ECA tumor at 50 mg/kg; summary of the method: as §4
Mus musculus [12] = assay: Difference in weight on day 5 in mice bearing ECA tumor at 25 mg/kg; summary of the method: as §3

SMILES: CCOC(=O)c1cc(CCl)[nH]n1
EC50 (HeLa): > 100 µg/mL

SMILES: NC(=O)c1cc(CCl)[nH]n1
EC50 (HeLa): > 100 µg/mL

EC50 (HeLa): 26 µg/mL (≈ 62.2 µM)
SMILES: CC(=O)OC[C@H]1O[C@@H](n2nc(CCl)cc2C(N)=O)[C@H](OC(C)=O)[C@@H]1OC(C)=O

EC50 (HeLa): 32 µg/mL (≈ 71.6 µM)
SMILES: CCOC(=O)c1cc(CCl)nn1[C@@H]1O[C@H](COC(C)=O)[C@@H](OC(C)=O)[C@H]1OC(C)=O

EC50 (HeLa): 12 µg/mL (≈ 28.7 µM)
SMILES: CC(=O)OC[C@H]1O[C@@H](n2nc(C(N)=O)cc2CCl)[C@H](OC(C)=O)[C@@H]1OC(C)=O

SMILES: CC(=O)OC[C@H]1O[C@@H](n2nc(C(N)=O)cc2CI)[C@H](OC(C)=O)[C@@H]1OC(C)=O
T/C (Mus musculus [1]): 121%
T/C (Mus musculus [2]): 141%
Survivors (Mus musculus [3]): 7
T/C (Mus musculus [4]): 100%
Weight difference (Mus musculus [5]): 0.3
EC50 (HeLa): 2 µg/mL (≈ 3.93 µM)
Survivors (Mus musculus [6]): 7
Cures (Mus musculus [7]): 2
Cures (Mus musculus [8]): 4
Survivors (Mus musculus [9]): 7
Weight difference (Mus musculus [10]): -0.5
Cures (Mus musculus [11]): 1
Weight difference (Mus musculus [12]): -0.25

EC50 (HeLa): 5.5 µg/mL (≈ 10.2 µM)
SMILES: CCOC(=O)c1cc(CI)nn1[C@@H]1O[C@H](COC(C)=O)[C@@H](OC(C)=O)[C@H]1OC(C)=O

SMILES: CC(=O)OC[C@H]1O[C@@H](n2nc(CI)cc2C(N)=O)[C@H](OC(C)=O)[C@@H]1OC(C)=O
T/C (Mus musculus [1]): 131%
T/C (Mus musculus [2]): 158%
Survivors (Mus musculus [3]): 7
T/C % (Mus musculus [4]): 63%
Weight difference (Mus musculus [5]): -0.6
EC50 (HeLa): 1.5 µg/mL (≈ 2.95 µM)
Survivors (Mus musculus [6]): 7
Cures (Mus musculus [7]): 2
Cures (Mus musculus [8]): 4
Survivors (Mus musculus [9]): 7
Weight difference (Mus musculus [10]): -0.6
Weight difference (Mus musculus [12]): -0.4

EC50 (HeLa): 40 µg/mL (≈ 77.1 µM)
SMILES: CCOC(=O)c1cc(CCl)nn1C1O[C@@H](COC(C)=O)[C@H](OC(C)=O)[C@@H](OC(C)=O)[C@@H]1OC(C)=O (some centres not stated)

SMILES: CCOC(=O)c1cc(CI)[nH]n1
EC50 (HeLa): > 100 µg/mL

EC50 (HeLa): 18 µg/mL (≈ 36.7 µM)
SMILES: CC(=O)OC[C@@H]1OC(n2nc(CCl)cc2C(N)=O)[C@@H](OC(C)=O)[C@H](OC(C)=O)[C@H]1OC(C)=O (some centres not stated)

SMILES: NC(=O)c1cc(CI)[nH]n1
EC50 (HeLa): > 100 µg/mL

EC50 (HeLa): 12 µg/mL (≈ 24.5 µM)
SMILES: CC(=O)OC[C@H]1OC(n2nc(CCl)cc2C(N)=O)[C@H](OC(C)=O)[C@@H](OC(C)=O)[C@@H]1OC(C)=O (some centres not stated)

EC50 (HeLa): > 100 µg/mL
SMILES: CCOC(=O)c1cc(CCl)nn1C1O[C@H](COC(C)=O)[C@@H](OC(C)=O)[C@H](OC(C)=O)[C@H]1OC(C)=O (some centres not stated)

EC50 (HeLa): 2.5 µg/mL (≈ 4.1 µM)
SMILES: CCOC(=O)c1cc(CI)nn1C1O[C@@H](COC(C)=O)[C@H](OC(C)=O)[C@@H](OC(C)=O)[C@@H]1OC(C)=O (some centres not stated)

SMILES: CC(=O)OC[C@@H]1OC(n2nc(CI)cc2C(N)=O)[C@@H](OC(C)=O)[C@H](OC(C)=O)[C@H]1OC(C)=O (some centres not stated)
T/C (Mus musculus [2]): 105%
Survivors (Mus musculus [3]): 7
T/C (Mus musculus [4]): 176%
EC50 (HeLa): 2 µg/mL (≈ 3.44 µM)
Survivors (Mus musculus [6]): 7
Cures (Mus musculus [8]): 1
Weight difference (Mus musculus [10]): -0.3
Cures (Mus musculus [11]): 4
Weight difference (Mus musculus [12]): -0.1
